One assay has as its target Estrogen receptor (Homo sapiens, UniProt Q92731+P03372). To be noted: cv-1.
The target of the next assay is T1, Progesterone receptor (Homo sapiens, UniProt P06401).
T1 sequence (P06401 whole entry): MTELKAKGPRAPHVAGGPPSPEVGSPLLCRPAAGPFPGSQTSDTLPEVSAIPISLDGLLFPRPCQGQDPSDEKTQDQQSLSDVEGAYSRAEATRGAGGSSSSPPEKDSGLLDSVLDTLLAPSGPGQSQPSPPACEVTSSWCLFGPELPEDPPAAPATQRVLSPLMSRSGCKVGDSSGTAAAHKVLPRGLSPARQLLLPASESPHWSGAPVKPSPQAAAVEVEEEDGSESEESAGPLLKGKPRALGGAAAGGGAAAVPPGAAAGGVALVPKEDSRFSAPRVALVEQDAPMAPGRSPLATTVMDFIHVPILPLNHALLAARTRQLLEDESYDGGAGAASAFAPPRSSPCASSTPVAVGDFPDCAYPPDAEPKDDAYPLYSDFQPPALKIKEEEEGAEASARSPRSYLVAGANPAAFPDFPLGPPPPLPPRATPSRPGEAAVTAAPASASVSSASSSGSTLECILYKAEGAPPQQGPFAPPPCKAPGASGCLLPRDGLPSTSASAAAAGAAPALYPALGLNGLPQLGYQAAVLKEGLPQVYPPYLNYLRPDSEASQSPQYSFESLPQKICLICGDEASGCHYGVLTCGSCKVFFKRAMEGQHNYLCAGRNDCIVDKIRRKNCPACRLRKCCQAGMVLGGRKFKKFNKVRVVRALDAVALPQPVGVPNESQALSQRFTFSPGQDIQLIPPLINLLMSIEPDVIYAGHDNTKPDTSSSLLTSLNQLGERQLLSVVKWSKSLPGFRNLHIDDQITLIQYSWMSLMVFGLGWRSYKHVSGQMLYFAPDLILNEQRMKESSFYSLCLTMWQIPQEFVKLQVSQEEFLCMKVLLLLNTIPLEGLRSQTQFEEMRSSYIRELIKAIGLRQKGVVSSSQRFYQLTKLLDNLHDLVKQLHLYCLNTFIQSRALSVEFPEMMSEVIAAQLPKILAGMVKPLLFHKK
Kind of assay: Effective concentration (EC50) against human progesterone receptor expressed in CV-1 cell. The class given is functional, cell-based.

The test system of another assay is CV-1. The experiment in a line: Inhibitory concentration in CV-1 cell. The class given is functional, cell-based, Cercopithecidae. The settings on record: Chlorocebus aethiops.
The target in assay [1] is T2, Mineralocorticoid receptor (Homo sapiens, UniProt P08235).
T2 sequence (P08235 whole entry): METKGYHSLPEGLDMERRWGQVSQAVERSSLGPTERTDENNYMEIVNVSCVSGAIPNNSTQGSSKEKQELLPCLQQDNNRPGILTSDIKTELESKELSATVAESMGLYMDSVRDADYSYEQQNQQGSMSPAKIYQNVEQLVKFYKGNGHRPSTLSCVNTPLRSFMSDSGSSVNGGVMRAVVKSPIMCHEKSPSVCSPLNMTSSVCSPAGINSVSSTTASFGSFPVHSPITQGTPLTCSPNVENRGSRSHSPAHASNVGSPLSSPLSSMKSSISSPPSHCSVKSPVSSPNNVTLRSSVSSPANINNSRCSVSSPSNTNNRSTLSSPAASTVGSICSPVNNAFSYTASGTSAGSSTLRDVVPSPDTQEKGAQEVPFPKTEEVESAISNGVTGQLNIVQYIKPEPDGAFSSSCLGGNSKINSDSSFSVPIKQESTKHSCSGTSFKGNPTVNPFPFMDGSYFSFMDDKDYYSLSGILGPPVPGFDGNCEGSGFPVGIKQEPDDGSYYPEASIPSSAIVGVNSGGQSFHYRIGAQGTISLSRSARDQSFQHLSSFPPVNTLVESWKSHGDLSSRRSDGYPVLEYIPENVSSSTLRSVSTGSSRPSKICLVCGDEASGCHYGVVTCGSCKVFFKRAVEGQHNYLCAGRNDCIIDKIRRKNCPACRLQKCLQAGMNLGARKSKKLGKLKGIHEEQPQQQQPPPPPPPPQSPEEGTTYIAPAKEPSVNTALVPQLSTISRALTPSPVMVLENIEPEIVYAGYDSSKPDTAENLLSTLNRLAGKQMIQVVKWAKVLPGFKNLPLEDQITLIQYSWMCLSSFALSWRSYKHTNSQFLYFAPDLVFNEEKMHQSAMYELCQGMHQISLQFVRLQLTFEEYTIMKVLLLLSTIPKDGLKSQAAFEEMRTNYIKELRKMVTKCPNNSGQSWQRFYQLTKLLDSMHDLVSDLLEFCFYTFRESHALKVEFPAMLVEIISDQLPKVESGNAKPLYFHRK
Kind of assay: Inhibitory activity (IC50) against human mineralocorticoid receptor expressed in CV-1 cells. The class given is cell-based. A digest of the protocol: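 Cotransfection assays in CV-1 cells with a luciferase reporter, read as normalized LUC expression. In antagonist mode, the reference agonists were DHT for hAR, dexamethasone for hGR and aldosterone for hMR. Antagonist efficacy was expressed as the percent of maximal inhibition of the agonist. Values are means of at least three separate experiments in triplicate, or of two experiments.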

For a further assay, the target named is T3, Androgen receptor (Homo sapiens, UniProt P10275).
T3 sequence (P10275 whole entry): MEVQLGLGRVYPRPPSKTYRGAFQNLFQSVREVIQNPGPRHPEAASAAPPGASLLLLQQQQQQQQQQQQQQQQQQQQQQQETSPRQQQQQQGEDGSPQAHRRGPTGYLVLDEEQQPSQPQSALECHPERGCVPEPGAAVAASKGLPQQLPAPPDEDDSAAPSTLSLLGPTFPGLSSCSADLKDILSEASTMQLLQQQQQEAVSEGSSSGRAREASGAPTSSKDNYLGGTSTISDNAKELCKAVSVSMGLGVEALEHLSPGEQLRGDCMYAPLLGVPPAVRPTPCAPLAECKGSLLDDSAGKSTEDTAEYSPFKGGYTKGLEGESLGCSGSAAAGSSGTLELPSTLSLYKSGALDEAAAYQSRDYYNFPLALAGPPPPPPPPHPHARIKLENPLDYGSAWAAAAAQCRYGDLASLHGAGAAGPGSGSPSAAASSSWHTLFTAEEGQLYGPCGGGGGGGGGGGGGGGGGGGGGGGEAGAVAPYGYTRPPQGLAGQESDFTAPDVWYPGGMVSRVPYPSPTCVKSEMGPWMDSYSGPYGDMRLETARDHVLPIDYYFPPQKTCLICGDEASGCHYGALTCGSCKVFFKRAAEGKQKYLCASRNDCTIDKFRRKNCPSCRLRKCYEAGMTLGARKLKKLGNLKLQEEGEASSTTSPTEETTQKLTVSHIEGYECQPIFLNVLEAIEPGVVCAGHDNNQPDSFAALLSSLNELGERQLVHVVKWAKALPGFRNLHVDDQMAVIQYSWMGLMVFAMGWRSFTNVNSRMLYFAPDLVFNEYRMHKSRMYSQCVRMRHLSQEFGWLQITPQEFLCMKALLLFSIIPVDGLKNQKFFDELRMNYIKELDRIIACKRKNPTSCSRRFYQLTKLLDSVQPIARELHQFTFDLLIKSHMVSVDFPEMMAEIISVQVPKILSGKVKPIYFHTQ

Each structure is given as a SMILES string.

Usually IC50 stands for the concentration needed to halve the response being measured. Lower therefore signals inhibition by little substance. What is called EC50 is the concentration at which the effect is half-maximal. A lower EC50 goes with a more potent agent. In general, Ki refers to a dissociation constant, usually derived from enzyme kinetics or from competition with a known ligand.

Consider `CC1=CC(C)(C)Nc2ccc3c(c21)/C(=C/c1cc(F)ccc1F)Oc1ccccc1-3`, for which the IC50 (on Estrogen receptor; in the assay on CV-1; in assay [1]) was over 10000 nM in each case. At Progesterone receptor, this compound yielded an EC50 of 14.7 nM. For the same compound, the Ki on Androgen receptor was determined as 887 nM.
`CC1=CC(C)(C)Nc2ccc3c(c21)/C(=C/c1ccccc1C)Oc1ccccc1-3`: the figures for the IC50 (against Estrogen receptor; in the assay on CV-1; in assay [1]) were under 20 nM, over 10000 nM and over 10000 nM, respectively. The EC50 on Progesterone receptor turned out to be 5.7 nM. Further, the affinity on Androgen receptor, expressed as Ki, was 844 nM.
For the compound `CC1=CC(C)(C)Nc2ccc3c(c21)/C(=C/c1ccc(F)c(F)c1)Oc1ccccc1-3`, the IC50 (against Estrogen receptor; in the assay on CV-1; in assay [1]) was over 10000 nM throughout. In addition, the EC50 on Progesterone receptor came out at 14.7 nM. Further, the Ki at Androgen receptor was over 1000 nM.
